Data from ChEMBL document CHEMBL2401626 (J Med Chem, 2013).
Activity calls are given as the source filed them. The rule behind the calls is not given here.

Assays:
[1] = biological target: T1, Amyloid-beta precursor protein (Homo sapiens, UniProt P05067)
[2] = biological target: T1, Amyloid-beta precursor protein; details: at 20 µM
[3] = Antioxidant activity assessed as trolox equivalent of AAPH radical scavenging activity at 10 uM preincubated for 10 mins followed by AAPH challenge measured every min for 120 mins by ORAC-FL assay; assay type: functional
In short: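 Test compound and fluorescein (70 nM final) in 75 mM phosphate buffer pH 7.4, preincubated 10 min at 37 °C, then AAPH (40 mM solution) added. Fluorescence read every minute for 120 min (ex 485/em 520 nm). Curves normalized to buffer blank. […] Triplicate wells, at least three independent runs.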

[4] = biological target: T1, Amyloid-beta precursor protein; assay: Inhibition of Cu2+-induced amyloid beta (1 to 42) aggregation (unknown origin) at 50 uM after 24 hrs by thioflavin T fluorescence assay relative to untreated control
In short: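 Aβ1−42 (25 μM final) in 20 μM HEPES pH 6.6, 150 μM NaCl, with Cu2+ (25 μM final) and compound (50 μM final). Incubated at 37 °C for 24 h, then diluted into 50 mM glycine−NaOH pH 8.0 with 5 μM ThT. Fluorescence read at ex 450/em 485 nm after 5 min; inhibition calculated as (1 − IFi/IFc) × 100 after background subtraction.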

[5] = biological target: T1, Amyloid-beta precursor protein; assay: Induction of disaggregation of self-mediated amyloid beta (1 to 42) fibril (unknown origin) at 25 uM after 24 hrs by thioflavin T fluorescence assay relative to control
[6] = biological target: T1, Amyloid-beta precursor protein; assay: Induction of disaggregation of self-mediated amyloid beta (1 to 42) fibril (unknown origin) at 25 uM after 24 hrs by transmission electron microscopic analysis
[7] = biological target: T1, Amyloid-beta precursor protein; assay: Induction of disaggregation of Cu2+-induced amyloid beta (1 to 42) fibril (unknown origin) at 50 uM after 24 hrs by thioflavin T fluorescence assay relative to control
In short: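 Aβ1−42 (25 μM final) in 20 μM HEPES pH 6.6, 150 μM NaCl, preincubated with Cu2+ (25 μM) for 24 h at 37 °C. Compound (50 μM final) then added for another 24 h at 37 °C. Sample diluted into 50 mM glycine−NaOH pH 8.0 with 5 μM ThT; fluorescence read after 5 min at ex 450/em 485 nm.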

[8] = biological target: Acetylcholinesterase (Electrophorus electricus, UniProt O42275); assay: Inhibition of electric eel AChE using acetylthiocholine chloride as substrate preincubated for 15 mins followed by substrate addition measured every 1 min by Ellman's method
Acetylcholinesterase, sequence (O42275 whole entry): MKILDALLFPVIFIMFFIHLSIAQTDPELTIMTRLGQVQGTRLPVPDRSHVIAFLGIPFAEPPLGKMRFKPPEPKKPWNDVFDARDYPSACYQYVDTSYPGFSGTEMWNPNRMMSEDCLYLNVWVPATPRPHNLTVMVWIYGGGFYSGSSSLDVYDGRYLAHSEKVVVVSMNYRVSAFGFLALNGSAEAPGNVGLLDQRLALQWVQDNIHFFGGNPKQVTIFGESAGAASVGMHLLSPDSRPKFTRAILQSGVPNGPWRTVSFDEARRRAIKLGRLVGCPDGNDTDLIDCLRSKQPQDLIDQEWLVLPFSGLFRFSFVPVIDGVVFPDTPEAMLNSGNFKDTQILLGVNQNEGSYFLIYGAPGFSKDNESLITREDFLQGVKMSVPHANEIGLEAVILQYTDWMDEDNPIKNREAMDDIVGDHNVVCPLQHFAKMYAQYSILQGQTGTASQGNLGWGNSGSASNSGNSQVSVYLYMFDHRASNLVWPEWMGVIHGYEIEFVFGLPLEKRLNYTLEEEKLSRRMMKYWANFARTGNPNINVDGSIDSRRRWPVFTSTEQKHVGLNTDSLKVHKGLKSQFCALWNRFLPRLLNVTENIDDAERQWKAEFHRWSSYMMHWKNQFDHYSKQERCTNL
In short: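 Ellman method in 0.1 M potassium phosphate buffer, pH 8.0, 1 mL assay containing DTNB and thiocholine substrate (each 50 μL of 0.01 M stock). Enzyme (AChE stock 2.0 units/mL) preincubated with compound 15 min at 37 °C, then substrate added. A412 read at 1 min intervals at 37 °C. Each concentration in triplicate. IC50 from at least three experiments.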

T1 sequence (P05067 whole entry): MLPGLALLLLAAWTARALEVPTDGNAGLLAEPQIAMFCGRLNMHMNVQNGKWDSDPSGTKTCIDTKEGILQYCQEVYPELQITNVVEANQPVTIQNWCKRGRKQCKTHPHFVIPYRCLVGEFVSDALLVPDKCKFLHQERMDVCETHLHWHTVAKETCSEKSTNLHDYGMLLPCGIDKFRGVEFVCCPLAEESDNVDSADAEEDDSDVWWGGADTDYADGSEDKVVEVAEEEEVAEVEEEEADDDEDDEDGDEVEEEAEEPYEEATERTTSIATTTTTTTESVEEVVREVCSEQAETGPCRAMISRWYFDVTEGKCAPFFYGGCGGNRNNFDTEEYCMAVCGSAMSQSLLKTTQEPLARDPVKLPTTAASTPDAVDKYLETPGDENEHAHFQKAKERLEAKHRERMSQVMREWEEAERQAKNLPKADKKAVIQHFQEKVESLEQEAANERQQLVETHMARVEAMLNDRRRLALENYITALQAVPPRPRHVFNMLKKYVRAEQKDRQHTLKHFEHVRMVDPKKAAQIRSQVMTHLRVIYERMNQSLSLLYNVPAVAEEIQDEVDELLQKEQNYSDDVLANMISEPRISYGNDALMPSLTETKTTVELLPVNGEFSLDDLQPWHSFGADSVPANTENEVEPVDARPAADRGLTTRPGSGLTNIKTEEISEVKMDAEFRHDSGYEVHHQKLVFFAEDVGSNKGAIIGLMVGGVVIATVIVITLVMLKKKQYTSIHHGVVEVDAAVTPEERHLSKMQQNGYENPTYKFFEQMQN

Structure (SMILES) | IC50 [1] [µM] | inhibition [2] [%] | Activity [3] [equiv] | other results
CCCNc1ccc(O)c(CNc2ccc(/C=C/c3cc(OC)cc(OC)c3)cc2)c1 | 13.1 | 62.5 | 2.91 | –
Oc1c(I)cc(Cl)c2cccnc12 | – | 37.8 | – | inhibition [4]: 70.9%; Activity [5]: 16.5%; Activity [6]: Active; Activity [7]: 41%
COc1cc(/C=C/c2ccc(NCc3ccc(OC)cc3O)cc2)cc(OC)c1 | – | 3.98 | 3.32 | –
O=[N+]([O-])c1ccc(O)c(CNc2ccc(/C=C/c3cc(O)cc(O)c3)cc2)c1 | 7.06 | 71.5 | 4.23 | –
COc1cc(/C=C/c2ccc(NCc3cc[nH]c3)cc2)cc(OC)c1 | – | 13.6 | 3.51 | –
COc1cc(/C=C/c2ccc(NCc3cc([N+](=O)[O-])ccc3O)cc2)cc(OC)c1 | – | 46.5 | 2.51 | –
Oc1ccc(/C=C/c2cc(O)cc(O)c2)cc1 | – | 69.7 | – | inhibition [4]: 78.9%; Activity [5]: 61%; Activity [6]: Active; Activity [7]: 86.4%
Oc1cc(O)cc(/C=C/c2ccc(NCc3cccc(O)c3O)cc2)c1 | 7.87 | 78.8 | 3.26 | –
COc1cc(/C=C/c2ccc(NCc3ccccc3OC)cc2)cc(OC)c1 | – | 6.9 | 3.67 | –
C#CCN[C@@H]1CCc2ccc(OC(=O)N(C)CC)cc21 [LADOSTIGIL] | – | – | – | IC50 [8]: 50 µM
COc1cc(/C=C/c2ccc(NCc3c[nH]c4ccccc34)cc2)cc(OC)c1 | – | 24.1 | 3.67 | –
COc1cc(/C=C/c2ccc(NCc3cccc(OC)c3O)cc2)cc(OC)c1 | – | 18.1 | 4.54 | –

More lines, main results first:

IC50 [1] [µM] | inhibition [2] [%] | Structure (SMILES) | Activity [3] [equiv] | other results
12.2 | 71.2 | COc1ccc(/C=C/c2ccc(NCc3cc(N(C)C)ccc3O)cc2)cc1 | 2.37 | –
– | 20.7 | COc1cc(/C=C/c2ccc(NCc3ccccc3O)cc2)cc(OC)c1 | 3.67 | –
18.4 | 50.2 | COc1cc(/C=C/c2ccc(NCc3cc(NC(C)C)ccc3O)cc2)cc(OC)c1 | 2.73 | –
– | 31.3 | COc1cc(/C=C/c2ccc(NCc3cc(Cl)ccc3O)cc2)cc(OC)c1 | 4.12 | –
10.2 | 68.1 | Oc1cc(O)cc(/C=C/c2ccc(NCc3ccccc3O)cc2)c1 | 6.27 | –
10.3 | 67 | COc1cc(/C=C/c2ccc(NCc3cc(NCC(C)C)ccc3O)cc2)cc(OC)c1 | 4.51 | –
– | 7.17 | COc1cc(/C=C/c2ccc(NCc3ccccc3N(C)C)cc2)cc(OC)c1 | 5.87 | –
14.2 | 62.4 | CN(C)c1ccccc1CNc1ccc(/C=C/c2cc(O)cc(O)c2)cc1 | 3.57 | –
10.7 | 69.1 | CN(C)c1ccc(/C=C/c2ccc(NCc3cc(N(C)C)ccc3O)cc2)cc1 | 3.86 | –
